CHO-K1 Ca antag: counter-screen for M1 antagonists: effect in parental CHO-K1 cells; AID 602250; 360,000 compounds, 0.6% hits; ATP-induced calcium, Fluo-8 fluorescence; inhibition, % at 3 µM;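 active = inhibition above a per-plate cutoff, the plate's mean sample inhibition plus 3 SD, cut at about 24% in these data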;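 note: 0% = DMSO plus EC80 ATP and 100% = DMSO alone without ATP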
M1 ag parental: nonselective activator or artifact in parental CHO-K1 cells. Fluo-8 calcium fluorescence; scaled to maximal ATP response, vehicle zero. 360,000 compounds, 0.48% hits. activation, % at 3 µM. AID 602248; in the data active = activation above about 15%;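 note: untransfected CHO-K1 host cells lacking M1 receptor as counterscreen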
TRPML3 ag: human mucolipin-3 channel agonism | Q8TDD5 | AID 1448 | HEK293 TRPML3-YFP, Fluo-8 calcium fluorescence; 100% = the carbachol control signal | 220,000 compounds, 0.29% hits | activation, % at 3 µM;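 active = activation above its plate's cutoff, the mean activation of the plate's test wells plus 3 SD, cut at about 12% in these data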;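 note: 0% = DMSO only wells and 100% = carbachol wells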
Target sequence (Q8TDD5 whole entry, looked up): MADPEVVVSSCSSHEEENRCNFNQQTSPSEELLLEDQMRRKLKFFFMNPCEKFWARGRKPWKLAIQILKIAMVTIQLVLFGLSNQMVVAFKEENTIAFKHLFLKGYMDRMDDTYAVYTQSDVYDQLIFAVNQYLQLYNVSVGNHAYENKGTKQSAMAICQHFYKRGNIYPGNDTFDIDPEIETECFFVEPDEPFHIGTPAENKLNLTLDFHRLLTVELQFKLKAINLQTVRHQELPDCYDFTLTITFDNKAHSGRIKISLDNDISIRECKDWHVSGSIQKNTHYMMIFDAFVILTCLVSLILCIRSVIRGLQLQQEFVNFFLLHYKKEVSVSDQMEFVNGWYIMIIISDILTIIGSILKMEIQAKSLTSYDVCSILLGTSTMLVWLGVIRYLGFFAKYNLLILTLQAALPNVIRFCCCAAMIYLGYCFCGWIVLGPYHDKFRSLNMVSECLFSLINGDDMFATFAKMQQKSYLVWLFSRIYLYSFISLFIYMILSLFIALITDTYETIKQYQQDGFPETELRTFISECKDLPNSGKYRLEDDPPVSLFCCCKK
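Material: TRPML3-YFP stable HEK293 cells | Dosing: One concentration, 3 µM nominal, 0.3% DMSO | Timing: 125 s total fluorescence read per well | Technique: Fluo-8 calcium dye fluorescence, ex 470-495, em 515-575 nm | Measure: Percent activation from peak-to-basal fluorescence ratio, scaled between DMSO and carbachol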
CHO-K1 Ca PAM: counter-screen for M1 PAMs: effect in parental CHO-K1 cells; ATP EC20, Fluo-8 calcium fluorescence; 0% at ATP EC20, 100% at ATP max; activation, % at 3 µM; 360,000 compounds, 0.02% hits; AID 602247;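 active = activation above the run cutoff, the mean activation of all test compounds plus 3 SD, cut at about 40% in these data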;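 note: peak over basal fluorescence ratio in a 140 s read after ATP addition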
zfTRPN1 agonist: zebrafish TRPN1 (NompC) channel agonism; 220,000 compounds, 0.18% hits; AID 1424; activation, % at 3 µM; HEK293 zebrafish TRPN1-YFP, Fluo-8 calcium fluorescence; 100% = response to 87 µM carbachol;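 active = activation above its plate's cutoff, the mean activation of test wells on that plate plus 3 SD, cut at about 19% in these data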;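 note: 0% = DMSO alone and 100% = 87 µM carbachol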
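Material: zebrafish TRPN1-YFP in HEK293 cells. Doses: one dose of 3 µM, 0.3% DMSO. Incubation: dye 1 h 37 °C plus 30 min RT. Measured by: intracellular calcium fluorescence with Fluo-8.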
* = called active by the depositor; · = not tested or not shown; + = active, no number. In the library only some 1.2% were active in any assay of this set; here they are far more common.

SMILES | CHO-K1 Ca antag | M1 ag parental | TRPML3 ag | CHO-K1 Ca PAM | zfTRPN1 agonist
Cn1cc(CN2CCC(C(=O)NC(c3ccc(F)cc3)c3ccc4ccccc4n3)CC2)c2ccccc21 (centres undefined) | -5 | 3 | · | 2 | ·
COc1ccc(/C=C(\C#N)c2nc3ccccc3[nH]2)cc1O | 1 | 1 | · | 11 | ·
CCCC(C)(C)C(=O)N1CCC1(C)C(=O)Nc1ccc2c(c1)OCCO2 (centres undefined) | -16 | 1 | · | 16 | ·
CC1(c2ccc([N+](=O)[O-])cc2)NC(=O)N(CC(=O)c2ccc3c(c2)OCO3)C1=O (centres undefined) | 7 | 30* | · | -15 | ·
O=C(Cn1ccc([N+](=O)[O-])n1)NCc1ccco1 | -13 | 0 | 0 | 23 | -1
COCc1ccc(C(=O)NCC2(N3CCCCC3)CCCCC2)cc1 | -2 | 16* | · | -18 | ·
COc1ccc(S(=O)(=O)NCCC(=O)OCc2cc(=O)oc3cc(C)ccc23)cc1[N+](=O)[O-] | 34* | 11 | · | -13 | ·
Cc1nnc(NC(=O)c2sc3nc(-c4cccs4)cc(C(F)(F)F)c3c2N)s1 | 22 | 20* | 3 | 1 | 7
Cc1ccc(Cl)c2c1=NC(=O)C=2c1[nH]c(=S)[nH]c1O | 5 | 17* | 1 | 12 | 1
CCOC(=O)[C@]12CCC=C1N(Cc1cccc3ccccc13)C(=O)[C@H](CC(=O)NCCCN1CCCC1=O)C2 | -30 | 0 | · | 14 | ·
CCCS(=O)(=O)NC(=O)C1(C)CCN(C(=O)c2c(-c3ccccc3)noc2C)C1 (centres undefined) | -3 | 0 | · | 7 | ·
O=C(Nc1ccc(SC(F)F)cc1)c1ccc2nccnc2c1 | -1 | 17* | 3 | -11 | 8
O=C1CN(S(=O)(=O)c2ccc(F)cc2)c2ccccc2N1 | 28* | 0 | · | -9 | ·
c1ccc(Nc2ncnc3sccc23)cc1 | -20 | 3 | · | 25 | ·
CNc1cncc(-c2cccc(C(=O)NC3CC3)c2)n1 | -2 | 0 | · | -4 | ·
COc1ccc2cc(S(=O)(=O)N3CCCCCC3)ccc2c1 | 6 | 0 | 2 | -11 | -1
CC(C)(C)C(=O)NC(=S)NNC(=O)c1ccncc1 | -5 | 2 | 1 | 20 | 0
CC(Sc1nncs1)C(=O)Nc1ccc2c(c1)OCCO2 (centres undefined) | 25* | 0 | · | 9 | ·
NC(=O)C1CCN(C(=O)CSc2nc3ccccc3s2)CC1 | 24* | 0 | 1 | -7 | 0
CC[C@H]1c2[nH]c3ccccc3c2C[C@H]2C(=O)N(c3ccc(F)cc3)C(=O)N21 | 24* | 1 | · | -15 | ·
O=C(CCCSc1nc2ccccc2[nH]1)NCc1ccccc1F | 0 | 17* | 0 | 18 | -1
CC(=O)OC1COC(OC2C(O)C(C)OC(OC3C(OC4CCC5(C)C(CCC6(C)C5CC=C5C7CC(C)(C)CCC7(C(=O)O)CCC56C)C4(C)CO)OCC(O)C3O)C2O)C(O)C1OC(C)=O (centres undefined) | · | · | 95* | · | 123*
Cc1ccccc1OCCC(=O)Nc1cc(S(=O)(=O)N2CCCCC2)ccc1N1CCN(C)CC1 | 8 | 51* | · | -12 | ·
COc1ccc(C#CC2=CC(=O)CC(C)(C)C2)cc1 | 0 | -1 | · | 1 | ·
O=C(CCN1C(=O)/C(=C/c2ccccc2F)SC1=S)NCCCN1CCOCC1 | 5 | 19* | · | 1 | ·
SMILES | CHO-K1 Ca antag | M1 ag parental | TRPML3 ag | CHO-K1 Ca PAM | zfTRPN1 agonist
O=C1N/C(=C/c2ccc(N3CCOCC3)o2)C(=O)N1c1cccc(Cl)c1 | 29* | 0 | 1 | -10 | 0
C=CCNC(=S)Nc1ccc(Br)cc1F | -7 | 2 | 2 | 16 | 3
CCCCN1C(=O)C(CC(=O)NCC2CCCCC2)CC(C(=O)N2CCCCCC2)=C1C (centres undefined) | -4 | 0 | · | -12 | ·
CC1=C(C(=O)N(C(C)C)C(C)C)CC(CC(=O)NCc2cccc3ccccc23)C(=O)N1Cc1ccc(C(C)(C)C)cc1 (centres undefined) | 14 | 0 | · | -5 | ·
CCOc1cccc(=O)c2c(C)n(Cc3ccccc3)c(C)c12 | 13 | 23* | 1 | 3 | -1
O=C(Nc1ccccc1)Nc1ccc(F)c([N+](=O)[O-])c1 | 22 | 15* | 10 | -2 | 20*
O=C(c1[nH]c(C(F)(F)F)nc1-c1ccccc1)N1CCC2(CC1)C(=O)NCN2c1ccccc1 | -13 | 0 | · | 12 | ·
O=C(CC(=O)N/N=C\c1ccccc1)NCCc1ccccc1 | 1 | 0 | · | -5 | ·
Cc1ccc(C(=O)NCCSc2snnc2C)cc1 | 43* | 0 | -1 | -5 | -1
Cc1cc(NC(=O)c2ccc(N(C)S(=O)(=O)c3ccccc3)cc2)no1 | -19 | 17* | 3 | -5 | 4
CCN(CC)S(=O)(=O)c1cccc(C(=O)N/N=C/c2ccccc2OCC(=O)O)c1 | -7 | 1 | 1 | -8 | 1
Nc1ccc2c(c1)Cc1cc([N+](=O)[O-])ccc1-2 | 13 | 26* | 15* | 9 | 13
Cc1c(Cl)cc(C(C)C)c(O)c1CN1CCOCC1 | 0 | 0 | · | -15 | ·
COc1ccc(NC(=O)CN2CCN(c3nc(-c4ccc(F)cc4)cs3)CC2)c(OC)c1 | -26 | 0 | 0 | 53* | 2
CN(CC(=O)Nc1cccc(S(=O)(=O)N2CCCC2)c1)CC(=O)Nc1ccc(Cl)c(C(F)(F)F)c1 | 32* | 6 | · | -10 | ·
C=CCn1c(COc2ccc(F)cc2)nnc1SCC(=O)NC1CCS(=O)(=O)C1 (centres undefined) | 16 | 0 | · | -4 | ·
NC(=O)c1oc2ccccc2c1NC(=O)c1ccc(F)cc1 | 27* | 0 | 1 | -8 | 1
Cc1ccc(/C=N/NC(=O)c2nnn(-c3nonc3N)c2C(C)C)o1 | 28* | 2 | · | -26 | ·
COc1cc(/C=C/C(=O)c2ccc3c(c2)OCO3)cc(Cl)c1O | 17 | 23* | · | -5 | ·
CC(C)C[C@H]1CN(CCCC[C@@H]2CNC(=O)C(=O)N2Cc2ccccc2)C(=O)C(=O)N1CCC1CCCCC1 | -9 | 1 | · | 15 | ·
COCCN(C(=O)CSc1nnc(-c2ccc(F)cc2)n1N)c1c(N)n(CC(C)C)c(=O)[nH]c1=O | 0 | 0 | · | 13 | ·
CC1=C(C(=O)c2ccccc2)C(c2cccc([N+](=O)[O-])c2)NC(=S)N1 (centres undefined) | -11 | 1 | -2 | 4 | 2
Cc1cc(C(=O)NCC(=O)OCC(=O)NCCc2ccccc2)ccc1[N+](=O)[O-] | 53* | -1 | 1 | -18 | 0
Cc1cccc(C)c1Cn1c(C)c(C(=O)NCCC#N)sc1=O | -2 | 0 | · | -2 | ·
CCOC(=O)C1CCCN(C(=O)C2COc3ccccc3O2)C1 (centres undefined) | 6 | 1 | · | 4 | ·
O=C1CC(Sc2nnc(-c3ccccc3)o2)C(=O)N1c1ccccc1 (centres undefined) | 4 | 1 | 0 | 8 | -1
CC1(c2ccc([N+](=O)[O-])cc2)Nc2ccccc2S1 (centres undefined) | 13 | 15* | · | 1 | ·
c1ccc(CNc2ccccn2)cc1 | -7 | 0 | · | -5 | ·
